Assay outcomes (PubChem)
Most compounds without a hit are left out; they make up all but 2.8% or so of the library.
HTRA1 inhibitor – inhibitors of human serine peptidase HTRA1 | hit rate 0.5% among 340,000 | inhibition, % at 5.96 µM | Q92743 | AID 504803 | recombinant HTRA1, FP-rhodamine activity-based probe, fluorescence polarization; in the data active means inhibition above about 36%;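 further: 0% = enzyme with DMSO and 100% = wells lacking enzyme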
Target sequence (Q92743 whole entry, looked up): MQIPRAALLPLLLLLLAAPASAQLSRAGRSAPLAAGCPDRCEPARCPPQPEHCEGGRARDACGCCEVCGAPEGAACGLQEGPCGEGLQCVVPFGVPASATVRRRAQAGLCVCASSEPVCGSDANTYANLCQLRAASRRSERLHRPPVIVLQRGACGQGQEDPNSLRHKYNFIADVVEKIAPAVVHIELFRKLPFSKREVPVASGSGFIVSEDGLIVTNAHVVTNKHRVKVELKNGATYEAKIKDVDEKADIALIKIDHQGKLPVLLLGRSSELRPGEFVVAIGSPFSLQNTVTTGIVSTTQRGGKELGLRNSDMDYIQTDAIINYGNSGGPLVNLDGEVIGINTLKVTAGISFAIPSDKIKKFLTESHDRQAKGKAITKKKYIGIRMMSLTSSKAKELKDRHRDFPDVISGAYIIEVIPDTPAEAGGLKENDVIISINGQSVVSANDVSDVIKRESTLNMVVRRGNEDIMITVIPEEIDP
ABHD4 inh – ABHD4 (mouse) inhibition, primary FP screen; purified mABHD4, FP-Rh probe fluorescence polarization; inhibition, % at 8.92 µM; hit rate 0.54% among 370,000; AID 720543;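 active means inhibition exceeding the mean over every tested compound plus 3 SD, cut at about 30% in these data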;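 further: 0% = plate median of compound wells and 100% = S159A mutant with DMSO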
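Assay system: mABHD4 protein; medium: HEPES pH 7.0, NaCl, Pluronic buffer; dosing: 8.92 µM, single dose; schedule: 45 min + 60 min at 25 °C; signal: FP readout, ex 525 nm / em 598 nm; read-out: normalized percent inhibition of probe labeling; repeats: single replicate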
PAFAH1B2 FP inh – blocks human PAF acetylhydrolase 1b catalytic subunit 2. P68402. recombinant PAFAH1B2, FP-rhodamine activity probe, fluorescence polarization. inhibition, % at 3.39 µM. hit rate 1.2% among 340,000. AID 492953;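 active means inhibition above the mean of all tested compounds plus 3 SD, cut at about 24% in these data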;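 further: 0% = enzyme with DMSO and 100% = wells lacking PAFAH1B2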
Target sequence (P68402 whole entry, looked up): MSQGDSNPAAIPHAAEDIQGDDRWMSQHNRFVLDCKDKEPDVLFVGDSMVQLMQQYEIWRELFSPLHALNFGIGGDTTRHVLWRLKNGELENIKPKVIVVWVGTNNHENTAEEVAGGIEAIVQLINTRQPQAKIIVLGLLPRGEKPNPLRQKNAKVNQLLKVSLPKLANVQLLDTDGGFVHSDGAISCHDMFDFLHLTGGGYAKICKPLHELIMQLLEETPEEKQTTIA
PAFAH1B3 inh – blocks human PAF acetylhydrolase 1B catalytic subunit 3; Q15102; recombinant PAFAH1B3, FP-rhodamine probe, fluorescence polarization; inhibition, % at 3.39 µM; hit rate 0.28% among 340,000; AID 492972;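 active means inhibition above the screen-wide average of all tested compounds plus 3 SD, cut at about 25% in these data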;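 further: 0% = enzyme with DMSO only and 100% = wells lacking PAFAH1B3 protein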
pPAFAH FP inh – inhibitors of human plasma PAF acetylhydrolase (pPAFAH). Q13093. inhibition, % at 3.39 µM. recombinant pPAFAH, FP-rhodamine probe fluorescence polarization. hit rate 1.5% among 330,000;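 active means inhibition above the mean inhibition across the screen plus 3 SD, cut at about 25% in these data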;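 further: inhibitors block binding of the rhodamine activity-based probe so polarization drops; 0% = enzyme with DMSO and 100% = wells lacking pPAFAH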
PAFAH2 FP inh – inhibitors of human PAFAH2. Q99487. recombinant PAFAH2, FP-rhodamine activity probe, fluorescence polarization. inhibition, % at 3.39 µM. hit rate 0.99% among 340,000. AID 492956;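 active means inhibition above the mean over all tested compounds plus 3 SD, cut at about 30% in these data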;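 further: inhibitors block probe labeling of enzyme so polarization drops; 0% = enzyme with DMSO and 100% = wells lacking PAFAH2 protein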
PAFAH2 FP conf – confirmation of human PAFAH2 inhibitors; recombinant PAFAH2, FP-rhodamine activity probe, fluorescence polarization; AID 493030; hit rate 65% among 2,300; inhibition, % at 3.39 µM; shares compounds with PAFAH2 FP inh;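 active means mean inhibition over three repeats above a set limit taken from the earlier primary screen, cut at about 30% in these data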;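 further: inhibitor blocks binding of rhodamine activity probe so polarization falls; 0% = enzyme with DMSO and 100% = wells lacking PAFAH2 protein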
An asterisk follows results filed as active; · = not tested or not shown.

SMILES	HTRA1 inhibitor	ABHD4 inh	PAFAH1B2 FP inh	PAFAH1B3 inh	pPAFAH FP inh	PAFAH2 FP inh	PAFAH2 FP conf
COCc1cc(=O)n2[nH]c(N)nc2n1	3.2	-0.5	3.6	0.4	-1.2	-0.2	·
COc1ccccc1CNC(=O)COC(=O)/C=C/c1ccc2c(c1)OCO2	2.5	4.1	1.7	-1.1	3.3	38.6*	42.8*
CCn1c(/C=C/c2ccc(O)cc2)nc2ccccc2c1=O	-3.6	6.3	1.6	2.7	0.6	7.5	·
C/C(=N\NC(=S)NCC(C)(C)C)c1cc(F)cc(F)c1O	34.9	7.8	7.4	21.2	9.5	33.0*	13.6
O=S(=O)(Nc1cccc(-c2ccc(N3CCCCCC3)nn2)c1)c1ccccc1F	-16.1	-26.1	9.2	3.1	11.2	1.3	·
Cc1cccc(NC(=O)NCCCN2CCN(c3ccc(F)cc3)CC2)c1	·	6.4	·	·	·	·	·
CN(CCc1ccccc1)C(=O)c1cc2ccccn2n1	·	-8.6	·	·	·	·	·
CCN(CC)S(=O)(=O)c1ccc(/C=C/C(=O)OCC(=O)Nc2cccnc2Cl)cc1	-0.1	-3.3	-0.3	7.8	5.9	67.2*	55.2*
C[C@H]1[C@@H](NC(=O)/C=C/c2ccccc2)CC[C@@]23CCCN2C(=O)CCC[C@@H]13	·	6.1	·	·	·	·	·
NC(=O)Nc1ccc(C(=O)OCC(=O)Nc2cccc(S(=O)(=O)NC3=NCCCCC3)c2)cc1	-5.6	-7.0	2.6	8.4	2.7	61.4*	64.8*
O=C(COC(=O)C1CCCC1)Nc1cccc(Cl)c1Cl	-3.5	-2.1	5.4	10.9	8.4	32.2*	7.4
CCCCOC(=O)c1ccc(NC(=O)COC(=O)c2ccc3ncsc3c2)cc1	-12.5	-25.8	-3.8	-0.4	-3.7	61.1*	63.4*
C=CS(=O)(=O)N(Cc1ccc(C)cc1)[C@@H](CO)C(=O)OC	·	3.9	·	·	·	·	·
Cc1ccc(-n2c(SC/C=C/c3ccccc3)nnc2-c2cccs2)cc1	·	-12.1	·	·	·	·	·
CCCCCCc1c[nH]c2ccc(O)c(-c3ccccc3)c12	·	27.1	·	·	·	·	·
Cc1noc(NS(=O)(=O)c2ccc(NC(=O)CSc3ncccn3)cc2)c1C	-1.1	2.0	-2.4	3.1	8.6	-0.7	·
CC1=C(C#N)c2nc(N)c(C#N)c(C)c2/C1=C\c1ccc(-c2ccccc2C(=O)O)o1	20.4	19.0	13.7	21.8	·	31.6*	20.1
Cc1ccc(S(=O)(=O)N2CCCCC2)cc1NC(=O)COC(=O)C1=COCCO1	-1.6	8.0	4.9	4.3	5.6	49.7*	39.6*
Cc1cc(C(F)(F)F)c(C#N)c(SCC(=O)Nc2nc3cc(Br)ccc3s2)n1	-13.2	-1.6	-28.5	-57.3	-1.3	-54.0	·
CC1(C)CC(=O)C/C(=N/NC(=O)COc2ccc(Cl)cc2Cl)C1	-4.2	-1.8	-1.6	10.8	10.6	39.8*	21.8
C=C(C)CSc1nnc(-c2cc(-c3ccccc3)n[nH]2)n1N	·	0.5	·	·	·	·	·
COc1ccc(C(=O)OCC(=O)c2ccc[nH]2)cc1	6.4	-15.3	-2.7	-1.6	3.7	39.9*	30.7*
c1ccc2c(-c3c[nH]c4ccccc34)c3ccccc3nc2c1	-44.2	-25.8	-2.0	0.6	-0.3	-6.0	·
Cn1nnnc1SCC1=C(C(=O)O)N2C(=O)[C@@H](NC(=O)[C@H](O)c3ccccc3)[C@H]2SC1	-5.1	·	4.7	8.7	4.8	7.1	·
Cc1c(C(C)c2ccccc2O)c2ccccc2n1C (stereo unspecified)	·	1.9	·	·	·	·	·
SMILES	HTRA1 inhibitor	ABHD4 inh	PAFAH1B2 FP inh	PAFAH1B3 inh	pPAFAH FP inh	PAFAH2 FP inh	PAFAH2 FP conf
CC(CNC(=O)COC(=O)c1ccco1)c1ccccc1 (stereo unspecified)	3.1	2.4	0.1	2.9	1.5	57.1*	48.0*
CCN(CC)S(=O)(=O)c1ccc(/C=C/C(=O)OCC(=O)Nc2cccc3ccccc23)cc1	-9.9	-7.2	-0.8	-7.3	20.8	52.7*	62.1*
COC1=C[C@H](C(=O)N[C@H]2CCCC[C@@H]2NC(C)=O)[C@@]2(C)Cc3ccccc3[C@H]2CC1=O	·	0.9	·	·	·	·	·
O=C1CCCC2=C1C(c1ccncc1)c1c(nc(SCc3ccccc3Cl)[nH]c1=O)N2 (stereo unspecified)	-13.1	-6.2	5.7	2.3	0.8	19.8	·
Cn1cccc1C(=O)OCC(=O)N1CCc2ccccc21	1.9	2.8	5.1	0.3	2.0	31.5*	18.1
Cc1c(NS(=O)(=O)c2cccc(C(=O)OCC(=O)N(C)C3CCCCC3)c2)c(=O)n(-c2ccccc2)n1C	0.3	2.2	2.5	2.3	5.4	33.7*	20.7
COC[C@@H]1CCCN1c1ccc2c(c1)O[C@H]1CCN(C1)S2(=O)=O	·	-0.3	·	·	·	·	·
CCOC(=O)[C@@]12CN(C(=O)OC(C)(C)C)CC=C1N(Cc1ccc(OC)cc1)C(=O)[C@H]2CC(=O)NCCC(C)C	·	7.8	·	·	·	·	·
O=C(COC(=O)c1ccc(-n2cnnn2)cc1)Nc1cc(Cl)ccc1F	-14.0	-6.6	-0.7	-4.0	-4.7	34.2*	27.5
Cc1ccc(CNC(=O)CCS(=O)(=O)c2cc3c(cc2Br)CCN3C(=O)C2CC2)o1	·	4.0	·	·	·	·	·
Nc1c(C(=O)N2CCOCC2)cnn1Cc1ccccc1	·	-0.1	·	·	·	·	·
O=C(COC(=O)/C=C/c1ccccc1)NCCNC(=O)COC(=O)/C=C/c1ccccc1	-5.0	2.2	1.5	2.5	-7.8	-1.3	·
CCOCC(=O)NC(=O)N1C[C@H]2CON(C)[C@H]2C[C@H]1c1ccc(OC)cc1	·	2.4	·	·	·	·	·
Cn1ccnc1CN1CCC[C@]2(CC[C@H](CCC#N)O2)C1	·	0.4	·	·	·	·	·
Cc1ccc(N=Cc2ccc(N(C)C)cc2)cc1	-1.5	-7.3	5.8	6.0	3.1	-0.8	·
CC(=O)N(c1ccc2oc(=O)sc2c1)S(=O)(=O)c1cccs1	2.8	12.0	4.1	4.6	2.4	23.3	·
CC(C)CNC(=O)C1CSCCS(=O)(=O)N1Cc1ccccc1 (stereo unspecified)	·	6.6	·	·	·	·	·
C/C(=N\NC(=O)c1ccccn1)C12CC3CC(CC(C3)C1)C2	4.0	-0.4	17.3	0.6	4.1	37.7*	21.3
CC(=O)Nc1ccc(C(=O)OCC(=O)NC2CCCCCCC2)cc1	2.3	-6.9	8.2	16.1	-10.1	79.0*	74.7*
COc1cccc(C(=O)OCn2nnc3ccccc3c2=O)c1	-5.8	-2.1	7.5	8.9	1.4	36.8*	21.5
CCc1cc2c(nc1CC)CCCN2S(=O)(=O)c1c(C)noc1C	·	11.4	·	·	·	·	·
CC(C)CCNC(=O)COC(=O)c1cc(Br)c(Br)s1	-3.0	-6.7	-1.1	6.5	11.5	31.6*	17.5
